Compound activity as filed in PubChem BioAssay.
Most compounds without a hit are left out; they make up all but 2.2% or so of the library.
V-ATPase pHluor = yeast V-ATPase proton transport regulation by pHLuorin. S. cerevisiae, pHLuorin cytosolic pH fluorescence. response, % at 10 µM. 350,000 compounds, 0.37% hits; in the data active = response mostly above about 7.3%, no sharp cut-off; inactive = mostly below about 5.4%; note: actives read high
GAA850 FXN act = activators of GAA850 frataxin (FXN) promoter | HEK293 lucGAA850 FXN promoter luciferase reporter, 24 h; percent of 10 µM SAHA response | activation, % at 6 µM | 360,000 compounds, 0.56% hits;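 active = activation above the average of all compounds screened plus 3 SD, cutoff fixed separately per campaign, cut at about 7.5% in these data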;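 note: 0% = DMSO wells and 100% = 10 µM SAHA wells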
Env fusion inh = HIV envelope-mediated fusion inhibition; HeLa-JRFL Env/CEM21 cell fusion, luciferase; inhibition, % at 12.3 µM; 360,000 compounds, 1.1% hits; AID 651610;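 active = mean replicate inhibition score of at least 50 and every replicate individually at or above 50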;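 note: 0% = plate neutral controls and 100% = maraviroc near 300 nM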
NR2E3 ag-1 = human photoreceptor-specific nuclear receptor agonism; Q9Y5X4; CHO-S Gal4-NCOR/VP16-NR2E3 two-hybrid, luciferase; inhibition of corepressor binding, % at 3.98 µM; 360,000 compounds, 0.35% hits;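 active = inhibition above the mean of all tested compounds plus 3 SD, cut at about 70% in these data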;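 note: 0% = DMSO with NR2E3 transfected cells and 100% = cells lacking NR2E3 construct; higher means lower luciferase signal from less NR2E3 corepressor binding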
Target sequence (Q9Y5X4 whole entry, looked up, the tested form may be a part): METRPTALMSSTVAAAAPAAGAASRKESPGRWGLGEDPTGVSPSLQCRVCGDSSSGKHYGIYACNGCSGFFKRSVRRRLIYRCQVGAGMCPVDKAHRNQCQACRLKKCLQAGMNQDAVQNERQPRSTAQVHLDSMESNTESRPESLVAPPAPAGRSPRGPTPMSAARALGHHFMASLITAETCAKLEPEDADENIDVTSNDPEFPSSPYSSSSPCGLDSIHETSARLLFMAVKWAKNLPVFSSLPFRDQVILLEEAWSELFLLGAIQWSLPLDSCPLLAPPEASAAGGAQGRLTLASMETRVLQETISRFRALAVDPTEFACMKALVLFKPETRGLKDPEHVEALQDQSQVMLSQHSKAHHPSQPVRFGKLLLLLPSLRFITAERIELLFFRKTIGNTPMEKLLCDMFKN
NR2E3 ag-2 = activates human photoreceptor nuclear receptor NR2E3; GST-NR2E3/biotin-RetCOR TR-FRET, 1536-well; 320,000 compounds, 0.12% hits; AID 2300; Q9Y5X4; inhibition of corepressor binding, % at 4.78 µM;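 active = percent inhibition above the cutoff of mean plus 3 SD of all tested compounds, set per screening campaign, cut at about 20% in these data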;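 note: 0% = DMSO wells and 100% = biotin wells as full block of FRET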
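Assay system: NR2E3–RetCOR corepressor complex. Quantity: 1.35 nM GST-NR2E3. Buffer or medium: pH 7.5 Tris-based buffer. Reagent: biotinylated RetCOR corepressor at 7 nM final. Schedule: 5 h at 4 °C. Detection: TR-FRET, emission read at 617 and 671 nm. Replicates: one well per compound, singlicate testing.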
GalR3 antagonist = blocks the human galanin receptor 3; O60755; HEK293 GalR3-CNG cAMP membrane potential fluorescence; galR3 body fused to GalR1 C-terminus; inhibition, % at 3 µM; 360,000 compounds, 0.44% hits;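 active = inhibition above the screen-wide average plus 3 SD, cut at about 13% in these data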;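 note: forskolin and galanin both at EC90 stimulate the cells; cAMP rise reported by CNG channel membrane potential dye signal; 0% = forskolin plus galanin with DMSO and 100% = forskolin alone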
* marks the source's active call; other numbers are inactive results; . = not tested or not shown; ! = not confirmed by another sample; [ ] = dose if it differs, or a comment.

SMILES	V-ATPase pHluor	GAA850 FXN act	Env fusion inh	NR2E3 ag-1	NR2E3 ag-2	GalR3 antagonist
Cc1ccc(NC(=O)c2ccc(-c3nn(C)c(=O)c4ccccc34)cc2)cc1	3	0	75*	-8	4	-6
CC(C)C[C@H](CO)N(Cc1ccccc1)S(=O)(=O)N(Cc1ccccc1)[C@@H](CO)CC(C)C	0	4	109*	-19	.	-9
CCCN(CC1CC1)C(=O)CSc1ncnc2sc(C)c(C)c12	-2	-1	69*	-33	1	-5
CN(C)C(=S)NC(=S)Nc1ccc2ccccc2c1	3	17*	-205	46	.	-3
CCCOc1ccccc1Cn1c(=O)oc2ccc(C)cc21	4	-2	-26	3	1	-1
c1ccc(CSc2ncnc3c2cnn3Cc2ccccc2)cc1	17*	-1	-329	-29	0	-7
COc1ccc(Nc2ncc(C(=O)N3CCN(c4ccc(F)cc4)CC3)c3ccccc23)cc1	-3	-2	93*	17	6	-3
O=C(C[C@@H]1C=C[C@@H](NC(=O)C2CCOCC2)[C@H](CO)O1)NCC1CC1	.	.	0[16.7 µM]	.	.	.
Cc1ccc(-n2nnnc2SCC(=O)c2c(N)n(C3CC3)c(=O)[nH]c2=O)cc1	748*	1	17	-16	-1	-3
CCc1ccc(CNC(=O)CC2C(=O)NCCN2Cc2ccccc2F)nc1 (stereo not drawn)	1	0	56*	-7	4	2
CSc1ccc(CN2CCC2(C)C(=O)Nc2cccc(NS(C)(=O)=O)c2)cc1 (stereo not drawn)	.	8	76*	-16	.	-7
O=[N+]([O-])c1nn(-c2ccc3c(c2)OCCO3)n(O)c1=Nc1ccc(Cl)cc1	2	-19	.	86*	6	-8
Clc1ccccc1OCCNc1nc(NCC2CC2)nc2ccsc12	.	0	40	36	.	-8
O=C1NN=C2CCCCCCCCCCC12 (stereo not drawn)	2	0	58*	4	.	-4
O=C(c1ccc(F)cc1)C1CCN(CCn2c(=O)[nH]c3ccccc3c2=O)CC1	3	-2	61*!	4	2	-5
COCCn1nnnc1CN(CCc1ccccc1)Cc1cc2cc(OC)ccc2[nH]c1=O	-4	1	77*	-18	0	-4
O=c1ncn(-c2cccc([N+](=O)[O-])c2)c2ccccc12	-1	0	9	-16	1	-1
C[C@@H]1CCCCO[C@H](CN(C)S(C)(=O)=O)[C@H](C)CN([C@@H](C)CO)C(=O)c2cc(NC(=O)Nc3ccccc3)ccc2O1	.	.	2[16.7 µM]	.	.	.
C[C@@H]1CN([C@@H](C)CO)C(=O)c2cc(NC(=O)Nc3ccc4c(c3)OCO4)ccc2O[C@@H](C)CCCCO[C@@H]1CN(C)Cc1ccc2c(c1)OCO2	.	.	-75[16.7 µM]	.	.	.
C[C@H](CO)N1C[C@H](C)[C@H](CN(C)S(=O)(=O)c2ccc(F)cc2)Oc2cc(Br)ccc2S1(=O)=O	.	.	77*[16.7 µM]	.	.	.
COc1ccc(NC(=O)C(NC(=O)c2ccc(=O)[nH]c2)c2ccc(C)cc2)cc1 (stereo not drawn)	4	1	3	0	-2	-2
O=C(C[C@H]1C[C@H]2c3cc(NS(=O)(=O)c4ccc(F)cc4)ccc3O[C@H]2[C@H](CO)O1)NCc1ccccc1F	.	.	5[16.7 µM]	.	.	.
Cc1ccc(-n2c(-c3ccccc3)c[n+]3c2CCC3)cc1	-2	-1	62*	-15	3	-6
COc1ccc(NC(=O)N2CCN(c3nc(-c4cccc(OC)c4)cs3)CC2)cc1	-4	0	63*	15	-1	-7
COc1ccc(NC(=O)Nc2ccc3c(c2)C(=O)N([C@@H](C)CO)C[C@H](C)[C@H](CN(C)C(=O)c2ccccc2)OCCCC[C@H](C)O3)cc1	.	.	56*[16.7 µM]	.	.	.
SMILES	V-ATPase pHluor	GAA850 FXN act	Env fusion inh	NR2E3 ag-1	NR2E3 ag-2	GalR3 antagonist
COc1ccc(CNC(=O)N(C)C[C@@H]2OCc3ccccc3-c3c(n(C)c4ccccc34)C(=O)N([C@@H](C)CO)C[C@@H]2C)cc1	.	.	100*	.	.	0
C[C@H](CO)N1C[C@H](C)[C@@H](CN(C)Cc2ccc(Cl)c(Cl)c2)Oc2c(NS(=O)(=O)c3cccs3)cccc2C1=O	-2	0	62*!	-11	.	-6
CN(C(=O)COC(=O)c1cc(-c2ccc(Cl)s2)nc2ccccc12)C1CCS(=O)(=O)C1 (stereo not drawn)	12*	2	4	1	-2	-5
Cc1ccccc1Cn1c(C(=O)OC(C)C)cc2c1ccn2C	3	1	54*	-9	-4	-6
C[C@H]1CN([C@@H](C)CO)C(=O)Cc2cc(NS(C)(=O)=O)ccc2O[C@H]1CN(C)S(=O)(=O)c1ccccc1	.	.	-11[16.7 µM]	.	.	.
Cc1cc(C(=O)Nc2cccc3c2O[C@@H](CN(C)S(=O)(=O)c2ccc(F)cc2)[C@@H](C)CN([C@@H](C)CO)C3=O)n(C)n1	.	.	-1[16.7 µM]	.	.	.
COc1ccc(-c2cn[nH]c2N)cc1	-3	0	.	-22	-4	-1
COc1ccc(C(=O)N/N=C(\c2ccccc2)c2ccccn2)cc1	-2	0	43	-10	3	-4
O=C(CSc1ccccc1)Nc1nc2ccccc2[nH]1	32*	3	-56	-62	-2	-4
CC(=O)N(C)C[C@H]1Oc2cc(C#Cc3ccccc3)ccc2S(=O)(=O)N([C@@H](C)CO)C[C@@H]1C	.	.	0[16.7 µM]	.	.	.
C[C@@H]1CN([C@@H](C)CO)C(=O)Cc2cc(NC(=O)CCC(F)(F)F)ccc2O[C@H]1CN(C)C(=O)Nc1ccccc1	.	.	6[16.7 µM]	.	.	.
Cc1occc1-c1n[nH]c(=S)n1C	3	1	-30	-36	-1	13*
COc1ccc(NC(C)=O)cc1NC(=O)CN1CCN(S(=O)(=O)c2ccc(C(C)C)cc2)CC1	19*	2	.	5	-2	5
CN1C(=O)c2cc(NC(=O)C3CCOCC3)ccc2OC[C@@H]2O[C@H](CC(=O)NCC3CC3)CC[C@@H]21	.	.	2[16.7 µM]	.	.	.
O=C1[C@H](Cc2ccccc2)NCCCC[C@H](c2ccc(Cl)cc2)N1Cc1ccccc1	6	3	86*	-42	.	-5
C[C@@H]1CN([C@H](C)CO)C(=O)Cc2cc(NC(=O)c3ccncc3)ccc2O[C@H]1CN(C)Cc1ccccc1	.	.	20[16.7 µM]	.	.	.
COC(=O)[C@]12C[C@H](CC(=O)N3CCN(C(=O)c4ccco4)CC3)C(=O)N(CCC3=CCCCC3)C1=C[C@H](C(C)(C)C)O[C@@H]2C	.	.	74*	.	.	-7
Cc1c(CCOC(=O)C23CC4(C)CC(C)(CC(C)(C4)C2)C3)sc[n+]1CC(=O)c1ccccc1	1	4	62*	-6	-2	-4
Brc1ccc2c(c1)C(C1=NCCN1)c1ccccc1CS2 (stereo not drawn)	0	-10	62*	-11	0	-1
Cc1ccc(S(=O)(=O)NCCNC(=O)c2cc(OCC(F)(F)F)ccc2OCC(F)(F)F)cc1	4	6	96*	4	2	-2
